Test results from ChEMBL document CHEMBL5104216, “Fragment-Sized Thiazoles in Fragment-Based Drug Discovery Campaigns: Friend or Foe?” (ACS Med Chem Lett, 2022).

What was measured:
[1] = biological target: UDP-N-acetylglucosamine 1-carboxyvinyltransferase (Escherichia coli K-12) (UniProt P0A749); assay: Inhibition of recombinant Escherichia coli MurA assessed as residual activity at 500 uM using UDP-N-acetylglucosamine as substrate preincubated for 30 mins followed by substrate addition and measured by malachite green based colorimetric assay relative to control
Procedure, shortened: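 E. coli MurA at 500–625 μM with 30 min preincubation before substrate addition. Malachite green colorimetric read-out. Activity threshold was <50% residual activity.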

[2] = Thiol reactivity of compound measured by TNB2- assay; format: physicochemical
Procedure, shortened: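 Reactivity toward the thiol surrogate TNB2– in a nonproteinaceous setting without TCEP. Reversibility tested by adding TCEP and checking that absorbance was restored.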

[3] = Redox activity of compound assessed as redox index at 100 uM in presence of 100 uM TCEP measured by H2DCFDA assay; format: physicochemical
Procedure, shortened: (§1)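 Reactive oxygen species, with or without the reducing agent TCEP, detected with the fluorescent probe H2DCFDA. Compound spectral interference (autofluorescence) checked under the assay conditions.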

[4] = Redox activity of compound assessed as redox index at 10 uM measured by resazurin assay; format: physicochemical
Procedure, shortened: (§2)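 Free radicals formed by redox cycling with DTT detected with resazurin by fluorimetric read-out. Spectral interference checked.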

[5] = system: Mycobacterium tuberculosis; assay: Inhibition of Mycobacterium tuberculosis MetAP1a assessed as residual activity at 625 uM using L-methionine 7-amido-4-methylcoumarin as fluorogenic substrate and measured by fluorescence based assay
Procedure, shortened: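 Kinetic fluorescence assay in which the enzyme hydrolyses L-methionine 7-amido-4-methylcoumarin to fluorescent 7-amino-4-methylcoumarin. Compounds were tested at 500–625 μM, and activity was called at <50% residual activity. Spectral interference was checked by measuring absorbance at the excitation and emission wavelengths and compound autofluorescence.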

[6] = Redox activity of compound assessed as redox index at 1 uM measured by resazurin assay; format: physicochemical; procedure, shortened: as §2
[7] = Redox activity of compound assessed as redox index at 100 uM in presence of 1 mM DTT measured by HRP-PR assay; format: physicochemical
Procedure, shortened: (§3)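 H2O2 from redox cycling, with or without DTT, detected with horseradish peroxidase-phenol red (HRP-PR).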

[8] = biological target: Replicase polyprotein 1ab (Severe acute respiratory syndrome coronavirus 2) (UniProt P0DTD1); assay: Inhibition of recombinant SARS-CoV-2 3CLpro expressed in Escherichia coli NiCo21(DE3) assessed as residual activity at 500 uM using DABCYL-KTSAVLQSGFRKME-EDANS as substrate preincubated for 30 mins followed by substrate addition and measured by FRET assay relative to control
Procedure, shortened: (§4)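 Kinetic fluorescence read-out of cleavage of a FRET substrate carrying a DABCYL–EDANS pair. Compounds were tested at 500–625 μM, and <50% residual activity was taken as the activity threshold. To exclude false positives, absorbance at the excitation and emission wavelengths and autofluorescence of the compounds were measured.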

[9] = biological target: UDP-N-acetylglucosamine 1-carboxyvinyltransferase (Escherichia coli K-12) (UniProt P0A749); assay: Inhibition of recombinant Escherichia coli MurA assessed as residual activity at 500 uM using UDP-N-acetylglucosamine as substrate and measured by malachite green based colorimetric assay relative to control
Procedure, shortened: (§5)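 Screened at 500–625 μM with malachite green colorimetric read-out. Activity threshold was <50% residual activity.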

[10] = biological target: UDP-N-acetylglucosamine 1-carboxyvinyltransferase (Escherichia coli K-12) (UniProt P0A749); assay: Inhibition of recombinant Escherichia coli MurA assessed as residual activity at 500 uM using UDP-N-acetylglucosamine as substrate preincubated for 30 mins in presence of 1 mM DTT followed by substrate addition and measured by malachite green based colorimetric assay relative to control
[11] = Redox activity of compound assessed as redox index at 100 uM measured by H2DCFDA assay; format: physicochemical; procedure, shortened: as §1
[12] = Redox activity of compound assessed as redox index at 100 uM measured by HRP-PR assay; format: physicochemical; procedure, shortened: as §3
[13] = biological target: Replicase polyprotein 1ab (Severe acute respiratory syndrome coronavirus 2) (UniProt P0DTD1); assay: Inhibition of recombinant SARS-CoV-2 3CLpro expressed in Escherichia coli NiCo21(DE3) assessed as residual activity at 500 uM using DABCYL-KTSAVLQSGFRKME-EDANS as substrate preincubated for 30 mins in presence of 1mM DTT followed by substrate addition and measured by FRET assay relative to control; procedure, shortened: as §4
[14] = biological target: D-alanine--D-alanine ligase B (Escherichia coli K-12) (UniProt P07862); assay: Inhibition of recombinant Escherichia coli DdlB assessed as residual activity at 500 uM using D-alanine as substrate incubated for 20 mins and measured by malachite green based colorimetric assay relative to control; procedure, shortened: as §5
[15] = Aqueous stability of the compound at pH 7.4 measured after 60 mins by spectrophotometric analysis; format: physicochemical; details: buffer, pH 7.4, 1 h
Procedure, shortened: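 Followed by spectrophotometry as changes in the compound absorption spectrum over time in 50 mM Tris-HCl pH 7.4, 0.5 mM EDTA, read after 60 min in 96-well microplate format. Compounds with low absorbance were not evaluated.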

Chain of UDP-N-acetylglucosamine 1-carboxyvinyltransferase (Escherichia coli K-12) (P0A749 whole entry): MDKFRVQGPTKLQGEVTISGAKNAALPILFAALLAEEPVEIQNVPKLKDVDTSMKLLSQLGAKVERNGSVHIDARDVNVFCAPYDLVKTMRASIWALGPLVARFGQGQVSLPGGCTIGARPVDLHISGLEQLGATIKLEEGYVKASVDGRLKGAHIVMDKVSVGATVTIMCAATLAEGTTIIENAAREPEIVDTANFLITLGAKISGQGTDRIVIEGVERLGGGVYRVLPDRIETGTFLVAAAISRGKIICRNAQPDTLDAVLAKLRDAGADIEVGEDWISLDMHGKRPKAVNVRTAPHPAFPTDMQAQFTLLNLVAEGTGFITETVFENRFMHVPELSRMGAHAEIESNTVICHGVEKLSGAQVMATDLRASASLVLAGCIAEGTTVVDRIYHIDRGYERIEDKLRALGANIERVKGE

Structure (SMILES) | Activity [1] [%] | Activity [2] | Activity_index [3] | Activity_index [4] | Activity [5] [%] | Activity_index [6] | Activity_index [7] | Activity [8] [%] | Activity [9] [%] | Activity [10] [%] | Activity_index [11] | Activity_index [12] | Activity [13] [%] | Activity [14] [%] | Stability [15]
Nc1nc(C(=O)O)cs1 | 0 | Active | 1.6 | 1.1 | 155 | 1 | 1 | 14.2 | 1.6 | 107 | 2.1 | 1 | 84.9 | 96 | –
Cc1cnc(Br)s1 | 8.2 | Active | 0.9 | 1 | 116 | 0.9 | 1 | 19.8 | 45.2 | 105 | 0.9 | 1 | 79.1 | 77 | –
Brc1cnc(Br)s1 | 0 | Active | 1 | 0.9 | 71.7 | 0.9 | 1 | 17.1 | 13.1 | 99 | 0.7 | 1 | 79.9 | 91 | –
O=C(O)c1csc(Br)n1 | 96 | – | 1 | 0.9 | 81.7 | 0.9 | 1 | 73.6 | 102 | 101 | 1 | 1 | 73.7 | 92 | Stable
COC(=O)c1cnc(Br)s1 | 93 | – | 1.1 | 1.1 | 99.2 | 1 | 1 | 100 | 96.6 | 102 | 1 | 1 | 92.9 | 96 | Stable
CC(C)(C)c1csc(N)n1 | 3.5 | Active | 0.5 | 0.9 | 128 | 1.1 | 1 | 13 | 5.7 | 106 | 1.1 | 1 | 79.1 | 94 | –
COC(=O)CC(=O)Nc1ncc(Br)s1 | 60.9 | – | 1 | 0.9 | 78.2 | 1 | 1 | 95.3 | 97.9 | 107 | 1.2 | 1 | 86 | 88 | Stable
O=C(O)c1csc(-c2ccncc2)n1 | 90.4 | – | 1.1 | 1 | 93.4 | 1 | 1 | 98 | 103 | 106 | 1 | 1 | 94.4 | 96 | Stable
Nc1nc(-c2ccncc2)cs1 | 56.7 | – | 1.2 | 1 | 110 | 1 | 1 | 91.9 | 86.7 | 103 | 1.1 | 0.8 | 77.8 | 96 | Stable
Brc1nncs1 | 143 | Active | 1.2 | 0.9 | 106 | 0.9 | 1 | 5.1 | 47 | 114 | 1 | 1 | 78.3 | 93 | –
Fc1ccc(-c2csc(Br)n2)cc1F | 12 | – | 0.9 | 0.9 | 84.4 | 0.9 | 1 | 85.1 | 89.1 | 81.9 | 0.8 | 1 | 78.9 | 136 | Unstable
Cc1csc(N)n1 | 93.3 | – | 0.8 | 1 | 123 | 0.9 | 1 | 96.7 | 99.3 | 102 | 1 | 1 | 82.4 | 90 | Stable
Nc1nc(CC(=O)O)cs1 | 79.4 | – | 0.9 | 1 | 125 | 0.9 | 1 | 105 | 90.8 | 99.2 | 1.1 | 1.1 | 84.2 | 96 | Stable
Cc1nc(C(=O)O)cs1 | 1.6 | – | 1.6 | 1 | 73.9 | 0.9 | 1 | 3.4 | 7.2 | 105 | 0.9 | 1 | 78.7 | 92 | Stable
Nc1nccs1 [AMINOTHIAZOLE] | 39.7 | – | 0.9 | 0.9 | 94.6 | 0.9 | 1 | 86.1 | 88 | 105 | 0.8 | 1 | 82.5 | 95 | Stable
Nc1nnc(C2CC2)s1 | 2.2 | – | 1.2 | 0.9 | 92.5 | 0.9 | 1.1 | 34.2 | 3.5 | 99.8 | 1.2 | 1.1 | 79.3 | 96 | Stable
CCOC(=O)c1csc(Br)n1 | 84 | – | 0.9 | 1 | 90.8 | 0.9 | 1 | 71.7 | 89.8 | 100 | 1 | 1 | 80.7 | 97 | Stable
